Measurements collected from several papers.
Each line is one published result; the experiments were not run side by side.
SLCO1B3: Solute carrier organic anion transporter family member 1B3 (SLCO1B3, Homo sapiens, UniProt Q9NPD5)

Compound | target or system | test | system | setting | endpoint | value
COc1ccc2c(c1)CN(C(=O)CCN1CCC(Cc3ccccc3)CC1)CC[S@@+]2[O-] | – | – | male human, plasma | intravenous, 0.15 mg/kg, healthy volunteers | clearance | 223 mL/min
COCC(=O)N1CCC[C@H](C(=O)NCc2nc(-c3ccccc3)cs2)C1 | – | metabolic stability | human, liver microsomes | 0.5 µM | scaled CLint | 7.8 mL/min/kg
O=C(O)COc1cccc(-c2nc(Nc3ccc4[nH]ncc4c3)c3ccccc3n2)c1 | SLCO1B3 | transporter uptake, inhibitor | – | – | IC50 | 1.55 µM
Cc1ccc(-c2csc(CNC(=O)[C@H]3CCCN(C(=O)COCCF)[C@H]3C)n2)cn1 | – | metabolic stability | human, liver microsomes | 0.5 µM | microsomal CLint | 5.1 µL/min/mg
CC(C)C(=O)OC[C@H]1O[C@@H](n2ccc(NO)nc2=O)[C@H](O)[C@@H]1O | HEp-2 | cell growth or viability, CCK-8 | – | 5 days | CC50 | 50.1 µM
Nc1ccn([C@@H]2O[C@H](CO)[C@@H](O)C2(F)F)c(=O)n1 | MCF7 | cell growth or viability, MTT | – | 10 µg/mL, 24 h | viability | 20.7%
O=C1CCC(N2C(=O)c3cccc(NCCc4cn(Cc5ccc(-c6nc7cc(-c8ccccc8)ccn7c6Nc6ccc(C(=O)O)cc6)cc5)nn4)c3C2=O)C(=O)N1 (centres unmarked) | MCF7 | cell growth or viability | – | 72 h | CC50 | 108 µM
NC/C(=C\F)COc1cccc(Cn2c(=S)[nH]c(=O)c3[nH]cnc32)c1 | SLCO1B3 | transporter uptake, inhibitor | – | 30 µM | inhibition | < 50%
N#C[C@@]1(c2ccc3c(N)ncnn23)O[C@H](COC(=O)c2ccccc2)[C@@H](O)[C@H]1O | HEp-2 | cell growth or viability, CCK-8 | – | 5 days | CC50 | 79.2 µM
O=C(Nc1ccc(S(=O)(=O)O)c2ccccc12)c1ccc(=O)oc1 | TZM-bl | cell growth or viability, resazurin | – | – | CC50 | > 12.5 µM
CC[C@H](C)[C@H](N)C(=O)OC[C@H]1O[C@@](C#N)(c2ccc3c(N)ncnn23)[C@H](O)[C@@H]1O | HEp-2 | cell growth or viability, CCK-8 | – | 5 days | CC50 | > 100 µM
CCOCC(=O)N1CCC[C@H](C(=O)NCc2nc(-c3ccc(C)nc3)cs2)C1 | – | metabolic stability | male Sprague-Dawley rat, liver microsomes | 0.5 µM | scaled CLint | 33 mL/min/kg
CCC(CC)COC(=O)[C@H](C)N[P@](=O)(OC[C@H]1O[C@@](C#N)(c2ccc3c(N)ncnn23)[C@H](O)[C@@H]1O)Oc1ccccc1 | HEp-2 | cell growth or viability, CCK-8 | – | 5 days | CC50 | 2.95 µM
O=C(NCc1nc(-c2ccc(C(F)(F)F)cc2)cs1)[C@H]1CCCN(C(=O)COCCN2CCCCC2)C1 | – | metabolic stability | human, liver microsomes | 0.5 µM | microsomal CLint | 21 µL/min/mg
